Assay results gathered from unrelated publications.
Each line is one published result; the experiments were not run side by side. In brackets after ≈: the same amount, converted by molar mass.

Compound | organism | test | test system | conditions | endpoint | result
C[C@@H]1[C@H](O)[C@@H](C)/C=C/C=C/C=C/C=C/C=C/C=C/C=C/[C@H](O[C@@H]2O[C@H](C)[C@@H](O)[C@H](N)[C@@H]2O)C[C@@H]2O[C@](O)(C[C@@H](O)C[C@@H](O)[C@H](O)CC[C@@H](O)C[C@@H](O)CC(=O)O[C@H]1C)C[C@H](O)[C@H]2C(=O)O | Cryptococcus neoformans | microbial growth | ATCC90113 |  | MIC | 1.25 µg/mL
CC(C)C(C)CCCCCCCCCCCc1cc(O)cc(O)c1 (stereo not shown) | Bacillus subtilis | microbial growth |  |  | IC50 | 11.4 µM
NC[C@H]1O[C@H](O[C@H]2[C@H](O)[C@@H](O[C@H]3O[C@H](CO)[C@@H](O)[C@H](N)[C@H]3O)[C@H](N)C[C@@H]2N)[C@H](N)C[C@@H]1O | Listeria monocytogenes | microbial growth | ATCC19115 |  | MIC | 4.7 µg/mL
O=C(CCCCC1CCCCC1)CP(=O)(O)O | Bacillus subtilis | microbial growth | ATCC23857 |  | MIC | 25 µg/mL
CCCSc1ccc2nc(NC(=O)OC)[nH]c2c1 | Cryptococcus neoformans | microbial growth, broth dilution |  | 72 h, clinical isolate | IC50 | 1.25 µM
CCC[C@H]1CN(c2cccc(OC(F)(F)F)c2)C(=O)CN1Cc1cncn1Cc1ccc(Br)cc1 | Cryptococcus neoformans | microbial growth, broth dilution |  |  | MIC | 3 to 6 µM
CC[C@H](C)C[C@H](C)CCCCCCCCC(=O)N[C@H]1C[C@@H](O)[C@@H](NCCN)NC(=O)[C@@H]2[C@@H](O)CCN2C(=O)[C@H]([C@H](O)CCN)NC(=O)[C@H]([C@H](O)[C@@H](O)c2ccc(O)cc2)NC(=O)[C@@H]2C[C@@H](O)CN2C(=O)[C@H]([C@@H](C)O)NC1=O | Nakaseomyces glabratus | microbial growth, broth dilution | MY1381 |  | MIC | 0.25 µg/mL
CCCC(=O)CP(=O)(O)O | Bacillus subtilis | microbial growth | ATCC23857 |  | MIC | > 200 µg/mL
O=C(NN=Cc1ccc(O)c(Br)c1)c1cccc(Br)c1 | Cryptococcus neoformans | microbial growth, broth dilution |  |  | MIC | 0.3 µg/mL
CCCCCCCCCCCCCCCCCCCCc1cc(O)cc(O)c1 | Bacillus subtilis | microbial growth |  |  | IC50 | > 200 µM
Cc1c(NN=C(C#N)C2=NC(=O)CS2)c(=O)n(-c2ccccc2)n1C | Bacillus subtilis | microbial growth, well diffusion |  | 100000 µg/mL | inhibition zone | 26 mm
CCCCCC/C=C\CCCCCCCCCC(=O)NP(=O)(O)O | Bacillus subtilis | microbial growth | ATCC23857 |  | MIC | 100 µg/mL
O=C(O)c1cn(C2CC2)c2cc(N3CCNCC3)c(F)cc2c1=O | Bacillus subtilis | microbial killing |  |  | MBC | 19 µM (≈ 6.3 µg/mL)
CC1(C)S[C@@H]2[C@H](NC(=O)[C@H](N)c3ccccc3)C(=O)N2[C@H]1C(=O)O | Proteus vulgaris | microbial growth, well diffusion | ATCC13315 | 60000 µg/mL | inhibition zone | 25 mm
CC(C)CCCCCCCCCCCCCCc1cc(O)cc(O)c1 | Bacillus subtilis | microbial growth |  |  | IC50 | 10.2 µM
O=C(CCCCc1ccccc1)CP(=O)(O)O | Bacillus subtilis | microbial growth | ATCC23857 |  | MIC | > 200 µg/mL
